This note sets out measurements from ChEMBL document CHEMBL1123854, “Dissociation of hypolipidemic and antiplatelet actions from adverse myotonic effects of clofibric acid related enantiomers” (J Med Chem, 1987).

As a reminder, the IC50 is the concentration at which inhibition is half-maximal.

Test [1] is filed under the species Homo sapiens. The experiment in a line: Inhibition against platelet aggregation induced by adenosine diphosphate (ADP) in vitro. The format is functional. In outline: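 Human platelet-rich plasma from drug-free volunteers; compound preincubated 1 min before ADP (1–3 μM, lowest level giving maximal transmittance change). Aggregation followed by aggregometer for 6 min; IC50 for inhibition of the second phase of maximal aggregation, mean ± SEM, n = 4–10 donors.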

The species entered for test [2] is Rattus norvegicus. The test is described as follows: Serum cholesterol level in male Sprague-Dawley rats (fed with high cholesterol semisynthetic diet) after 4 days of treatment. The format is functional, organism-based. In outline:
(§1)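 Male Sprague-Dawley rats on a high-cholesterol semisynthetic diet for 1 week, then stratified-randomized into groups of six. Dosing was 0.3 mmol/kg twice daily by intragastric route in 0.25% methylcellulose for 1 week; controls received vehicle. Serum cholesterol was measured after 4 and 7 days of dosing. Values are mean ± SD of six rats.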

Test [3] is filed under the species Rattus norvegicus. The test is described as follows: Serum cholesterol level in male Sprague-Dawley rats (fed with high cholesterol semisynthetic diet) after 7 days of treatment. Format: functional, organism-based. In short, it runs like this: as §1
The species named for test [4] is Rattus norvegicus. The experiment in a line: Liver cholesterol level in male Sprague-Dawley rats (fed with high cholesterol semisynthetic diet) after 1 week of treatment. Format: functional. In short, it runs like this: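 Rats prefed high-cholesterol semisynthetic diet 1 week, then stratified by serum cholesterol into groups of six. Dosed 0.3 mmol/kg intragastrically twice daily in 0.25% methylcellulose for 1 week; controls got vehicle. Livers removed after exsanguination; cholesterol measured in lipid extracts. Mean ± SD, six rats.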

For test [5], the species on record is Homo sapiens. The test is described as follows: Inhibition against platelet aggregation induced by arachidonic acid(AA) in vitro. The format is functional. In outline:
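Human platelet-rich plasma from drug-free volunteers; compound preincubated 1 min before arachidonic acid (300–500 μM, lowest level giving maximal transmittance change). Aggregation read by aggregometer over 4 min; IC50 for inhibition of maximal aggregation, mean ± SEM, n = 4–10 donors.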

Test [6] is filed under the species Rattus norvegicus. The test is described as follows: Serum cholesterol level in male Sprague-Dawley rats (fed with high cholesterol semisynthetic diet)before the treatment. The format is functional, organism-based. In short, it runs like this:
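Male Sprague-Dawley rats fed a high-cholesterol semisynthetic diet for 1 week. Blood was drawn from the orbital plexus under ether anaesthesia before dosing (day -1) for serum cholesterol, which was used to stratify-randomize groups of six. Values are mean ± SD of six rats.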

For test [7], the species on record is Rattus norvegicus. The experiment in a line: Inhibition against chloride conductance in rat extensor digitorum longus(EDL) muscle fibers in vitro. Format: functional. In outline: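 Rat EDL fibres (Charles River Sprague-Dawley, normal diet) studied in vitro by square-pulse microelectrode method in normal and chloride-free medium at several drug concentrations. Chloride conductance = membrane conductance in normal minus chloride-free solution. Conductance–concentration curves fit to single-site binding equation by nonlinear least squares to give IC50 ± SD; 7–79 fibres from 2–16 muscles per concentration.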

With `C[C@H](Oc1ccc(Cl)cc1)C(=O)O`, the IC50 in test [1] worked out at 998 µM; in test [5] it was 1120 µM. Further, the Serum cholesterol in test [2] amounted to 107 mg/dL; in test [3], 184 mg/dL; in test [6], 279 mg/dL. For the same compound, the Liver cholesterol in test [4] was 45.4 mg (g of tissue)-1.
Regarding `C[C@@H](Oc1ccc(Cl)cc1)C(=O)O`, the IC50 in test [1] was 201 µM; in test [7], more than 230 µM; in test [5], 253 µM. The Serum cholesterol worked out at 116 mg/dL in test [2], 119 mg/dL in test [3] and 276 mg/dL in test [6]. In addition, the Liver cholesterol in test [4] is 40.8 mg (g of tissue)-1.
Take `CC(C)(Oc1ccc(Cl)cc1)C(=O)O` [CLOFIBRIC ACID]: the IC50 is 1240 µM in test [1] and more than 4000 µM in test [5]. For the same compound, the values for the Serum cholesterol in test [2], in test [3] and in test [6] were 113 mg/dL, 149 mg/dL and 271 mg/dL, respectively. For the same compound, the Liver cholesterol in test [4] is on record as 41.9 mg (g of tissue)-1.
For `CC[C@H](Oc1ccc(Cl)cc1)C(=O)O`, the IC50 in test [1] came out at 1180 µM; in test [5], 1600 µM. Also, the results for the Serum cholesterol in test [2], in test [3] and in test [6] were 174 mg/dL, 193 mg/dL and 278 mg/dL, respectively. For the same compound, the Liver cholesterol in test [4] is recorded as 37.2 mg (g of tissue)-1.
Turning to `CC[C@@H](Oc1ccc(Cl)cc1)C(=O)O`, the IC50 in test [1] is 686 µM; in test [7], more than 230 µM; in test [5], 721 µM. The results for the Serum cholesterol in test [2], in test [3] and in test [6] were 158 mg/dL, 184 mg/dL and 275 mg/dL, respectively. For the same compound, the Liver cholesterol in test [4] is listed as 34.8 mg (g of tissue)-1.
